Where a chain is given by its changes, count along the chain named. Activity calls are given as the source filed them. The rule behind the calls is not given here.
Experiments:
Cytochrome P450 2C8 = Cytochrome P450 2C8 (Homo sapiens, UniProt P10632); experiment: Inhibition of CYP2C8 in human liver microsomes using paclitaxel as substrate upto 10 uM after 20 mins in presence of NADPH by LC-MS/MS analysis; type: ADME
Staphylococcus aureus [1] = experiment: In vivo anti-virulence activity against methicillin-resistant Staphylococcus aureus LRSA202 infected in BALB/c mouse model assessed as reduction in bacterial load in kidney at 0.1 mg bid for 3.5 days administered intraperitoneally 6 hrs post infection by serial dilution method relative to control; type: functional, organism-based
Outline: (§1)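 Mice were infected by retro-orbital injection with LRSA56 (5.0 × 10^7 CFU) or LRSA202 (7.0 × 10^7 CFU). Compound was given intraperitoneally 6 h after infection. […] Log10 CFU was counted in kidneys and hearts, with groups compared by two-tailed Mann-Whitney test.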

[2] = target: T1, 4,4'-diapophytoene desaturase (4,4'-diaponeurosporene-forming) (Staphylococcus aureus (strain Newman), UniProt O07855); experiment: Inhibition of CrtN in Staphylococcus aureus Newman after 12 resistant development passages under 0.15% v/v H2O2 assessed as reduction in staphyloxanthin levels under IC90 level after 48 hrs by spectrophotometric method-based pigment inhibition assay; parameters: species or system Staphylococcus aureus subsp. aureus str. Newman
T1 sequence (O07855 whole entry): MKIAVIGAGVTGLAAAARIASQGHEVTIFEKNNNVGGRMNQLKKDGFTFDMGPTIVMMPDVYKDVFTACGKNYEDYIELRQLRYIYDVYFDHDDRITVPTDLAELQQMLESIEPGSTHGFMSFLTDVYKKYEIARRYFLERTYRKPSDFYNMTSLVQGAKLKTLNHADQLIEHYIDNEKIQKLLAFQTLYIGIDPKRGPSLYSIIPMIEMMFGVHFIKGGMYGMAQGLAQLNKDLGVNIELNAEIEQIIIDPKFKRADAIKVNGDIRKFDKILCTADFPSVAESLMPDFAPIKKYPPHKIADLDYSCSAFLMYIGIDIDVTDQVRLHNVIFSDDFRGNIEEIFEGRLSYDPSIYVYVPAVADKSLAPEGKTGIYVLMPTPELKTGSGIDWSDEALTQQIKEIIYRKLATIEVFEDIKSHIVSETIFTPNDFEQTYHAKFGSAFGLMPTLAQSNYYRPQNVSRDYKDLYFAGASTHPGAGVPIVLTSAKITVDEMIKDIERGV

[3] = AUC (0 to 24 hrs) in mouse at 10 mg/kg, po administered as single dose by LC-MS/MS analysis; type: ADME, organism-based; parameters: time < 24 hr, dose 10 mg/kg, route oral; details: in vivo
[4] = target: T2, 4,4'-diapophytoene desaturase (4,4'-diaponeurosporene-forming) (Staphylococcus aureus (strain MW2)) (UniProt Q8NUQ6); details: Staphylococcus aureus subsp. aureus MW2; USA400; 1 uM
T2 sequence (whole entry): T1 sequence (O07855 whole entry) with R500Q

[5] = Tmax in mouse at 10 mg/kg, po administered as single dose by LC-MS/MS analysis; type: ADME, organism-based; details: in vivo
[6] = Tmax in mouse at 2 mg/kg, iv administered as single dose by LC-MS/MS analysis; type: ADME, organism-based; details: in vivo
Staphylococcus aureus [7] = experiment: In vivo anti-virulence activity against Staphylococcus aureus Newman infected in BALB/c mouse model assessed as reduction in bacterial load in kidneys at 0.1 mg bid for 3.5 days administered intraperitoneally 6 hrs post infection by serial dilution method; type: functional, organism-based
Outline: (§2)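 Mice (n=10 per group) got 2.3 × 10^7 CFU S. aureus Newman by retro-orbital injection. Compound was given intraperitoneally b.i.d., either 24 h before infection (4.5 d) or 6 h after infection (3.5 d). Mice were sacrificed after 4.5 d and CFU counted in kidneys and hearts. Groups were compared by two-tailed Mann-Whitney test.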

[8] = Half life in Sprague-Dawley rat at 5 mg/kg, iv administered as single dose by LC-MS/MS analysis; type: ADME, organism-based; details: in vivo
Staphylococcus aureus [9] = experiment: In vivo anti-virulence activity against Staphylococcus aureus Newman infected in BALB/c mouse model assessed as reduction in bacterial load in heart at 0.1 mg bid for 3.5 days administered intraperitoneally 6 hrs post infection by serial dilution method; type: functional, organism-based; outline: as §2
[10] = target: T1, 4,4'-diapophytoene desaturase (4,4'-diaponeurosporene-forming); experiment: Inhibition of Staphylococcus aureus Newman 6His-tagged CrtN expressed in Escherichia coli BL21 (DE3)/pET28a::CrtN assessed as reduction in staphyloxanthin levels using diapophytoene as substrate after overnight incubation by spectrophotometric analysis; parameters: species or system Staphylococcus aureus subsp. aureus str. Newman
[11] = Cytotoxicity against HEK293 cells after 43 hrs by Alamar blue dye-based fluorescence assay; type: cell-based; details: human
Staphylococcus aureus [12] = experiment: Antibacterial activity against Staphylococcus aureus Newman after 24 hrs by broth dilution method; type: functional; details: Staphylococcus aureus, Newman, 24 h; read-out: MIC
Staphylococcus aureus [13] = experiment: In vivo anti-virulence activity against methicillin-resistant Staphylococcus aureus NRS271 infected in BALB/c mouse model assessed as reduction in bacterial load in heart at 0.4 mg bid for 4.5 days administered intraperitoneally 24 hrs prior to infection by serial dilution method; type: functional; parameters: scale not given: the % may be the effect or the level left
Outline: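 Mice (n=10 per group) infected retro-orbitally with S. aureus Mu50 (1.1 × 10^9 or 1.3 × 10^9 CFU) or NRS271 (2.3 × 10^8 CFU). Compound given i.p. b.i.d., either 6 h after infection for 3.5 d or 24 h before infection for 4.5 d. Mice killed after 4.5 d; log10 CFU per organ counted in kidneys and hearts. Two-tailed Mann−Whitney test.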

Staphylococcus aureus [14] = experiment: In vivo anti-virulence activity against methicillin-resistant Staphylococcus aureus LRSA56 infected in BALB/c mouse model assessed as reduction in bacterial load in heart at 0.1 mg bid for 3.5 days administered intraperitoneally 6 hrs post infection by serial dilution method relative to control; type: functional; parameters: scale not given: the % may be the effect or the level left; outline: as §1
[15] = AUC (0 to infinity) in Sprague-Dawley rat at 10 mg/kg, ip administered as single dose by LC-MS/MS analysis; type: ADME, organism-based; parameters: dose 10 mg/kg, time infinity, route intraperitoneal; details: in vivo
[16] = Clearance in mouse at 2 mg/kg, iv administered as single dose by LC-MS/MS analysis; type: ADME, organism-based; details: in vivo

Chain of Cytochrome P450 2C8 (P10632 whole entry): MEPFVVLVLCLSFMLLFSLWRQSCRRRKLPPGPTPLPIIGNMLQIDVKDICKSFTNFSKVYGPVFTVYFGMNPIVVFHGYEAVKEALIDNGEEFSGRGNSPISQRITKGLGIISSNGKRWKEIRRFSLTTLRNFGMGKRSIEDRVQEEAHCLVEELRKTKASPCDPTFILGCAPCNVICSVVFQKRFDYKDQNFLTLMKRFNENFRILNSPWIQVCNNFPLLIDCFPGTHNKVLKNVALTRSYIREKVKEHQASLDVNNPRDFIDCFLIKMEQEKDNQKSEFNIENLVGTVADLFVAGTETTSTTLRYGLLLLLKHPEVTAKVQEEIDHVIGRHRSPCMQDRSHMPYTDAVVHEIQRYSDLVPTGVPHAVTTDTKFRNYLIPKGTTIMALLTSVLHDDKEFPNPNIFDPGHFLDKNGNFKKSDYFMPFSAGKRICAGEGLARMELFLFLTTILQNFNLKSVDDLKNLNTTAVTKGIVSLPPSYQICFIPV

| SMILES | IC50 (Cytochrome P450 2C8) [nM] | Activity (Staphylococcus aureus [1]) | IC50 [2] [nM] | AUC(0-t) at 24 h [3] [µg·h/mL] | Survival [4] [%] | Tmax [5] [h] | Tmax [6] [min] | Activity (Staphylococcus aureus [7]) | half-life [8] [h] | Activity (Staphylococcus aureus [9]) | IC50 [10] [nM] | CC50 at 43 h [11] [nM] | MIC (Staphylococcus aureus [12]) [µg/mL] | Activity (Staphylococcus aureus [13]) [%] | Activity (Staphylococcus aureus [14]) [%] | AUC(0-inf) [15] [µg·h/mL] | clearance [16] [mL/min/kg] |
| --- | --- | --- | --- | --- | --- | --- | --- | --- | --- | --- | --- | --- | --- | --- | --- | --- | --- |
| CN(C/C=C/c1ccc(-c2ccccc2)cc1)Cc1coc2ccccc12.Cl | > 10000 | Active | 1.8 | 4.53 | 2.3 | 2 | 4.8 | Active | 2.46 | Active | 400 | 48100 | > 500 | >95 | >81.4 | 1090 | 30.7 |
| CN(C/C=C/c1ccc(-c2ccccc2)cc1)Cc1cccc2cc[nH]c12.Cl |  |  | 2.6 |  |  |  |  | inactive |  | inactive | 200 | 26500 |  | >95 |  |  |  |

Reference: ChEMBL document CHEMBL4024779, “Novel Terminal Bipheny-Based Diapophytoene Desaturases (CrtN) Inhibitors as Anti-MRSA/VISR/LRSA Agents with Reduced hERG Activity” (J Med Chem, 2018)
